Assay results taken from ChEMBL document CHEMBL1155224, “Discovery of new inhibitors of resistant Streptococcus pneumoniae penicillin binding protein (PBP) 2x by structure-based virtual screening” (J Med Chem, 2009).
Residue numbers refer to the chain shown, from its start. Activity calls are given as the source filed them. The calls are words filed in the database; no cut-off is given here.

Assays:
[1] = target: T1, Penicillin-binding protein 2x (Streptococcus pneumoniae serotype 4 (strain ATCC BAA-334 / TIGR4)) (UniProt P14677); test: (§1) Inhibition of penicillin-resistant Streptococcus pneumoniae 5204 PBP2X preincubated for 4 hrs before addition of substrate (R)-[2-(benzoylamino)propionylsulfanyl]acetic acid
T1 sequence (whole entry): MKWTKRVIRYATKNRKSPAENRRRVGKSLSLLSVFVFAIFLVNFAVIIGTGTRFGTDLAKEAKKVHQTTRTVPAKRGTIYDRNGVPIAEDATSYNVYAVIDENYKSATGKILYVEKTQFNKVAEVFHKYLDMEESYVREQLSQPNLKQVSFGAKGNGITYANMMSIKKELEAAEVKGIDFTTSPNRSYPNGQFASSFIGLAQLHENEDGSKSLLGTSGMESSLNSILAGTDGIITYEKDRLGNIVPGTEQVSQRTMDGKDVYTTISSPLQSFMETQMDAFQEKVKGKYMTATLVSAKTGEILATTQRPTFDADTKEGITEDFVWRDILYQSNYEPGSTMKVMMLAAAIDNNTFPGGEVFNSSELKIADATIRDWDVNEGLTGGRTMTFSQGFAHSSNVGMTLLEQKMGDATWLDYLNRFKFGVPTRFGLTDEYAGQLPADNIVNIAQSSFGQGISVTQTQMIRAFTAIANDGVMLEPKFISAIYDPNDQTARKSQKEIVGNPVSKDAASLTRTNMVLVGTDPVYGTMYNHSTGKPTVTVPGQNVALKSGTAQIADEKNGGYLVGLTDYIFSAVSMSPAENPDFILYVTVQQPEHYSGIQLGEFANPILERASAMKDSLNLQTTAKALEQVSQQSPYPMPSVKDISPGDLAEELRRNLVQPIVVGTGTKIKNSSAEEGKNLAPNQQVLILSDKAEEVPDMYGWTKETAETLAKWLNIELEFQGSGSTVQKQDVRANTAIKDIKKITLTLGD
In short: (§2)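 0.6 μM 5204-PBP2x preincubated 4 h at 25 °C with inhibitor in 10 mM sodium phosphate pH 7.0, 70 mM D-alanine, 0.01 mg/mL BSA, 1% DMF, 0.01% Triton X-100. Assays were run in triplicate, and IC50 was fitted from residual activity versus decreasing inhibitor concentrations.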

[2] = target: T2, Penicillin-binding protein 2X (Streptococcus pneumoniae R6) (UniProt P59676); test: (§3) Inhibition of penicillin-sensitive Streptococcus pneumoniae R6 PBP2X preincubated for 1 hr before addition of substrate (R)-[2-(benzoylamino)propionylsulfanyl]acetic acid
T2 sequence (whole entry): T1 sequence (whole entry) with T385M
In short: (§4)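 Compounds taken from 100 mM DMF stocks (1% DMF final) and preincubated with 0.09 μM R6-PBP2x in 10 mM sodium phosphate pH 7.0 with 0.01 mg/mL BSA, 60 min, 25 °C. Spontaneous hydrolysis without enzyme measured. Triplicates. IC50 fitted from residual activity versus decreasing inhibitor concentration, with 0.01% Triton X-100.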

[3] = target: T1, Penicillin-binding protein 2x (Streptococcus pneumoniae serotype 4 (strain ATCC BAA-334 / TIGR4)); test: Inhibition of penicillin-resistant Streptococcus pneumoniae 5204 PBP2X; in short: as §2
[4] = target: T1, Penicillin-binding protein 2x (Streptococcus pneumoniae serotype 4 (strain ATCC BAA-334 / TIGR4)); test: Inhibition of penicillin-resistant Streptococcus pneumoniae 5204 PBP2X assessed as residual activity at 100 uM preincubated for 1 hr before addition of substrate (R)-[2-(benzoylamino)propionylsulfanyl]acetic acid
[5] = Inhibition of Streptococcus pneumoniae PBP1B after 60 mins by SDS-PAGE; conditions: read-out: IC50
In short: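 Test compounds incubated with 0.7 μM PBP1b in 10 mM sodium phosphate pH 7.0 for 60 min at 30 °C. Remaining active enzyme counter-labeled with 10 μM fluorescein-labeled ampicillin for 20 min. Reaction stopped, proteins separated by SDS-PAGE and read by fluorescence imaging with background subtracted.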

[6] = target: Penicillin-binding protein 2x (Streptococcus pneumoniae serotype 4 (strain ATCC BAA-334 / TIGR4), UniProt P14677); test: as §1; in short: as §2
[7] = target: T3, Penicillin-binding protein 2X (Streptococcus pneumoniae R6, UniProt P59676); test: as §3; in short: as §4
T3 sequence (P59676 whole entry): T1 sequence (whole entry) with T385M

For `Cc1cc(SCC2=C(C(=O)[O-])N3C[C@@H](NC(=O)CSc4c(Cl)cc(/C=C/C(=O)NCC(=O)[O-])cc4Cl)[C@H]3SC2)cc(C)[n+]1CCC[N+]1(C)CCOCC1`, the Activity [1] was “Active” and the Activity [2] was “Active”.

In the case of `CC(=O)NC1CON(C2(C(=O)O)CCC(=O)O2)C1=O` (stereo not given), the Activity [1] is reported as “Active” and the Activity [2] is reported as “Active”.

In the case of `C[C@@H](O)[C@H]1C(=O)N2C(C(=O)O)=C(SC3CN(C4=NCCS4)C3)[C@H](C)[C@H]12`, the Activity [1] is reported as “Active” and the Activity [2] is reported as “Active”.

With `COc1c(N2CCNC(C)C2)c(F)cc2c(=O)c(C(=O)O)cn(C3CC3)c12` (stereo not given) the Activity [1] was “Active” and the Activity [2] was “Active”.

With `CCO/N=C(\C(=O)NC1C(=O)N2C(C(=O)[O-])=CC(/C=C/Sc3cc[n+](C)cc3)SC12)c1nsc(N)n1` (stereo not given) the Activity [1] was “Active” and the Activity [2] was “Active”.

In the case of `C[C@@H](O)[C@H]1C(=O)N2C(C(=O)O)=C(SCCNC=N)C[C@H]12`, the Activity [1] is reported as “Active” and the Activity [2] is reported as “Active”.

With `N[C@@H](C(=O)N[C@@H]1C(=O)N2C(C(=O)O)=C(Cl)CC[C@H]12)c1ccccc1` the Activity [1] was “Active” and the Activity [2] was “Active”.

For `C[C@@H](NC(=O)c1ccccc1)C(=O)SCC(=O)O`, the Activity [1] was “Active” and the Activity [2] was “Active”.

For `NCCSCc1cnccc1SC1=C(C(=O)O)N2C(=O)[C@@H](NC(=O)/C(=N\O)c3nc(N)sc3Cl)[C@H]2SC1`, the Activity [1] was “Active” and the Activity [2] was “Active”.

With `Cc1cc(Cl)ccc1NC(=O)Nc1c(Oc2ccc(Cl)cc2)ccc(Cl)c1S(=O)(=O)O` the Activity [3] was “Active”, the Activity [4] was 50% and the IC50 [5] was 259 µM. The IC50 [6] was 71 µM and the IC50 [7] was 336 µM.

For `CC(=O)OCC1=C(C(=O)O)N2C(=O)[C@@H](NC(=O)Cc3cccs3)[C@H]2SC1`, the Activity [1] was “Active” and the Activity [2] was “Active”.

With `C=CC1=C(C(=O)O)N2C(=O)[C@@H](NC(=O)/C(=N\O)c3csc(N)n3)[C@H]2SC1` the Activity [1] was “Active” and the Activity [2] was “Active”.

For `CO/N=C(\C(=O)N[C@@H]1C(=O)N2C(C(=O)OCOC(=O)C(C)(C)C)=C(/C=C\c3scnc3C)CS[C@H]12)c1csc(N)n1`, the Activity [1] was “Active” and the Activity [2] was “Active”.

With `O=C(COc1ccccc1)N[C@H]1CON([C@@]2(C(=O)O)CCC(=O)O2)C1=O` the Activity [1] was “Active” and the Activity [2] was “Active”.

For `N[C@@H](C(=O)N[C@@H]1C(=O)N2C(C(=O)O)=C(Cl)CS[C@H]12)c1ccccc1`, the Activity [1] was “Active” and the Activity [2] was “Active”.

In the case of `CC(=N)N1CC[C@H](SC2=C(C(=O)O)N3C(=O)[C@H]([C@@H](C)O)[C@H]3C2)C1`, the Activity [1] is reported as “Active” and the Activity [2] is reported as “Active”.

In the case of `C[C@H]1NCc2cc(-c3ccc4c(=O)c(C(=O)O)cn(C5CC5)c4c3OC(F)F)ccc21`, the Activity [1] is reported as “Active” and the Activity [2] is reported as “Active”.

With `CO[C@H]1CCC[C@H]2C1=C(C(=O)O)N1C(=O)[C@H]([C@@H](C)O)[C@@H]21` the Activity [1] was “Active” and the Activity [2] was “Active”.

In the case of `CO/N=C(\C(=O)N[C@@H]1C(=O)N2C(C(=O)O)=C(COC(N)=O)CS[C@H]12)c1ccco1`, the Activity [1] is reported as “Active” and the Activity [2] is reported as “Active”.

For `O=C(O)c1cc(-c2ccc(/C=C3\S/C(=N\c4ccccc4)N(c4ccccc4)C3=O)o2)ccc1Cl`, the Activity [1] was “inactive” and the Activity [2] was “inactive”.

With `C[C@H]1COc2c(N3CCN(C)CC3)c(F)cc3c(=O)c(C(=O)O)cn1c23` the Activity [1] was “Active” and the Activity [2] was “Active”.

For `CC(=O)C[n+]1ccc(SCC2=C(C(=O)[O-])N3C(=O)[C@@H](NC(=O)/C(=N/OC4CCCC4)c4csc(N)n4)[C@H]3SC2)cc1`, the Activity [1] was “Active” and the Activity [2] was “Active”.

In the case of `CCC1C(=O)N2CC1CC(OC)=C2C(=O)O` (stereo not given), the Activity [1] is reported as “Active” and the Activity [2] is reported as “Active”.

With `CC(NC(=O)C(C)NC(=O)CCCCCN)C(=O)O` (stereo not given) the Activity [1] was “inactive” and the Activity [2] was “inactive”.

In the case of `CCO/N=C(\C(=O)N[C@@H]1C(=O)N2C(C(=O)[O-])=C(C[n+]3cccc4c3ncn4CCCNC)CS[C@H]12)c1nsc(N)n1`, the Activity [1] is reported as “Active” and the Activity [2] is reported as “Active”.

With `CCn1c2ccccc2c2cc(/C=C3\S/C(=N\c4ccccc4)N(C(C(=O)O)C(C)C)C3=O)ccc21` (stereo not given) the Activity [1] was “inactive” and the Activity [2] was “inactive”.

In the case of `CCn1c2ccccc2c2cc(/C=C3\S/C(=N\C(Cc4ccccc4)C(=O)O)N(c4ccccc4)C3=O)ccc21` (stereo not given), the Activity [1] is reported as “inactive” and the Activity [2] is reported as “inactive”.

For `CC/C=C(\C(=O)N[C@@H]1C(=O)N2C(C(=O)O)=C(COC(N)=O)CS[C@H]12)c1csc(N)n1`, the Activity [1] was “Active” and the Activity [2] was “Active”.

With `CO/N=C(\C(=O)N[C@@H]1C(=O)N2C(C(=O)O)=C(COC(C)=O)CS[C@H]12)c1csc(N)n1` the Activity [1] was “Active” and the Activity [2] was “Active”.

With `CC1(C)S[C@@H]2[C@H](NC(=O)[C@H](N)c3ccc(O)cc3)C(=O)N2[C@H]1C(=O)O` the Activity [1] was “Active” and the Activity [2] was “Active”.

With `CO/N=C(\C(=O)N[C@@H]1C(=O)N2C(C(=O)O)=C(CSc3nc(=O)c(O)nn3C)CS[C@H]12)c1csc(N)n1` the Activity [1] was “Active” and the Activity [2] was “Active”.

In the case of `CC1(C)S[C@@H]2[C@H](NC(=O)[C@H](N)c3ccccc3)C(=O)N2[C@H]1C(=O)O`, the Activity [1] is reported as “Active” and the Activity [2] is reported as “Active”.

For `Nc1nc(/C(=N/O)C(=O)N[C@@H]2C(=O)N3C(C(=O)O)=C(/C=C4\CCN([C@@H]5CCNC5)C4=O)CS[C@H]23)ns1`, the Activity [1] was “Active” and the Activity [2] was “Active”.

For `O=C(Cc1cccs1)N[C@@H]1C(=O)N2C(C(=O)O)=C(/C=C/c3ccc([N+](=O)[O-])cc3[N+](=O)[O-])CS[C@H]12`, the Activity [1] was “Active” and the Activity [2] was “Active”.

In the case of `C[C@@H](O)[C@H]1C(=O)N2C(C(=O)O)=C(S[C@@H]3CN[C@H](C(=O)N(C)C)C3)[C@H](C)[C@H]12`, the Activity [1] is reported as “Active” and the Activity [2] is reported as “Active”.

In the case of `COCC1=C(C(=O)O)N2C(=O)[C@@H](NC(=O)/C(=N\OC)c3csc(N)n3)[C@H]2SC1`, the Activity [1] is reported as “Active” and the Activity [2] is reported as “Active”.

With `C[C@@H](O)[C@H]1C(=O)N2C(C(=O)O)=C([C@H]3CCCO3)S[C@H]12` the Activity [1] was “Active” and the Activity [2] was “Active”.

For `Nc1cc(SCSC2=C(C(=O)O)N3C(=O)[C@@H](NC(=O)/C(=N/O)c4nc(N)sc4Cl)[C@H]3SC2)nc(N)n1`, the Activity [1] was “Active” and the Activity [2] was “Active”.

In the case of `CCn1c2ccccc2c2cc(/C=C3\S/C(=N\c4ccccc4)N(C(C(=O)O)c4ccccc4)C3=O)ccc21` (stereo not given), the Activity [1] is reported as “inactive” and the Activity [2] is reported as “inactive”.

For `CC=CC1=C(C(=O)O)N2C(=O)[C@@H](NC(=O)[C@H](N)c3ccc(O)cc3)[C@H]2SC1`, the Activity [1] was “Active” and the Activity [2] was “Active”.

In the case of `C[C@@H](O)[C@H]1C(=O)N2C(C(=O)[O-])=C(SC3Cn4cnc[n+]4C3)[C@H](C)[C@H]12` (stereo not given in full), the Activity [1] is reported as “Active” and the Activity [2] is reported as “Active”.
